The source made the active and inactive calls. The rule behind the calls is not given here.

For series [1], the system named is Human immunodeficiency virus 1. The series can be described thus: Antiviral activity against HIV1 R5 in human PBMC assessed as fractional inhibition of viral replication at 0.125 nM. It counts as functional. The essentials: (§1)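 Fixed-ratio combination in PBMC p24 infectivity assays (RAPA pretreatment, MOI 0.001, p24 ELISA day 4). Each drug tested alone in twofold dilutions, RAPA 0.125–2 nM and T-20 2.5–40 nM, and in a 1/20 RAPA/T-20 molar ratio. Median-effect (Chou) analysis gave Dm, m, r, combination index and dose reduction index.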

Series [2] concerns Human immunodeficiency virus 1. The series is described as follows: Antiviral activity against HIV1 ADA in human PBMC assessed as reduction of p24 antigen levels. It counts as functional, organism-based. The following applies: Human immunodeficiency virus 1, ADA. The essentials:
(§2)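 PBMCs cultured 6 days with IL-2 (100 U/ml) plus RAPA, then exposed 2 h to HIV-1 ADA (R5) or IIIb (X4) at MOI 0.001, washed three times with PBS, and kept in IL-2 medium with drugs. p24 in supernatant by ELISA on day 4 after infection. Means ± SD of independent experiments.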

For series [3], the system named is PBMC. The series is described as follows: Effect on cell viability of human PBMC at 0.03 to 1 nM after 14 days by trypan blue staining. It counts as cell-based. The following applies: 336 h, 0.001 µM. The essentials:
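PBMCs cultured with IL-2 and RAPA for 14 days; viability by trypan blue staining. Means ± SD from seven donors.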

For series [4], the system named is Human immunodeficiency virus 1. The series is described as follows: Antiviral activity against HIV1 ADA in human PBMC assessed as reduction of p24 antigen levels after 4 days of infection. It counts as functional, organism-based. In outline:
as §2

Series [5] deals with PBMC. The series can be described thus: Effect on cell viability of human PBMC pretreated for 14 days by trypan blue staining. The following applies: 336 h.
In series [6] the test system is PBMC. The series is described as follows: Reduction of CXCR4 density on human PBMC at 0.1 to 1 nM after 6 days by quantitative fluorescence-activated cell sorting. It counts as functional, cell-based. In outline: (§3)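 PBMCs cultured 6 days with IL-2 and RAPA. Blocked 30 min at room temperature (PBS with 2% human serum, 5% horse serum, 0.1% azide), then stained 30 min with PE antibodies. Surface molecules per cell from FL-2 by Quantibrite-PE bead regression, PE/antibody ratio 1:1. Means ± SD from seven donors; Student's t test versus untreated.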

The subject of series [7] is Human immunodeficiency virus 1. The series is described as follows: Antiviral activity against HIV1 R5 in human PBMC assessed as fractional inhibition of viral replication. It counts as functional, organism-based. The following applies: Human immunodeficiency virus 1, R5. The essentials: as §1
In series [8] the test system is Human immunodeficiency virus 1. The series can be described thus: Antiviral activity against HIV1 R5 in human PBMC assessed as fractional inhibition of viral replication at 0.250 nM. It counts as functional. The essentials: as §1
For series [9], the system named is Human immunodeficiency virus 1. The series is described as follows: Antiviral activity against HIV1 R5 in human PBMC assessed as fractional inhibition of viral replication at 0.5 nM. It counts as functional. In outline: as §1
For series [10], the system named is PBMC. The series is described as follows: Reduction of CCR5 density on human sPBMC at 0.1 to 1 nM after 6 days by quantitative fluorescence-activated cell sorting. It counts as functional, cell-based. In outline:
as §3

Series [11] concerns Human immunodeficiency virus 1. The series is described as follows: Antiviral activity against HIV1 R5 in human PBMC assessed as fractional inhibition of viral replication at 2 nM. It counts as functional. The essentials:
as §1

In series [12] the test system is Human immunodeficiency virus 1. The series can be described thus: Antiviral activity against HIV1 R5 in human PBMC assessed as fractional inhibition of viral replication at 1 nM. It counts as functional. In outline: as §1
Series [13] deals with Human immunodeficiency virus 1. The series is described as follows: Antiviral activity against HIV1 X4 assessed as inhibition of cell-cell fusion between X4-envelope expressing HEK293T cells and CD8 depleted human PBMCs pretreated for 6 days. It counts as functional, organism-based. The following applies: Human immunodeficiency virus 1, X4, HEK-293T. The essentials:
(§4)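 Target cells were CD8-depleted PBMCs pretreated 6 days with RAPA and labeled with calcein-AM. Effectors were 293T cells transfected with JRFL (R5) or HXB2 (X4) Env plus Rev, loaded with CMTMR on day 2. Cells cocultured 1:3 ± T-20 for 2.5 h at 37°C in HEPES-DMEM pH 7.2 with BSA 1 mg/ml. Double-positive cells scored by microscopy, ≥100 cells, normalized to no-T-20 fusion. EC50 from F = 100/(1 + Ci/EC50).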

Series [14] has as its system Human immunodeficiency virus 1. The series is described as follows: Antiviral activity against HIV1 R5 assessed as inhibition of cell-cell fusion between R5-envelope expressing HEK293T cells and CD8 depleted human PBMCs pretreated for 6 days. It counts as functional, organism-based. Particulars: Human immunodeficiency virus 1, R5, HEK-293T. The essentials: as §4
For series [15], the system named is PBMC. The series is described as follows: Reduction of CD4 density on human PBMC at 1 nM after 6 days by quantitative fluorescence-activated cell sorting. Details: scale not given: the % may be the effect or the level left. It counts as functional. The essentials: as §3
Series [16] relates to Human immunodeficiency virus 1. The series can be described thus: Antiviral activity against HIV1 X4 in human PBMC assessed as reduction of p24 antigen levels. The following applies: Human immunodeficiency virus 1, X4. It counts as functional, organism-based. The essentials: as §2
The subject of series [17] is Human immunodeficiency virus 1. The series can be described thus: Antiviral activity against HIV1 R5 in human PBMC assessed as fractional inhibition of viral replication at 2.5 nM. It counts as functional. In outline:
as §1

The subject of series [18] is Human immunodeficiency virus 1. The series can be described thus: Antiviral activity against HIV1 R5 in human PBMC assessed as fractional inhibition of viral replication at 5 nM. It counts as functional. In outline: as §1
Series [19] has as its system Human immunodeficiency virus 1. The series can be described thus: Antiviral activity against HIV1 R5 in human PBMC assessed as fractional inhibition of viral replication at 10 nM. It counts as functional. In outline:
as §1

Series [20] has as its system Human immunodeficiency virus 1. The series can be described thus: Antiviral activity against HIV1 R5 in human PBMC assessed as fractional inhibition of viral replication at 40 nM. It counts as functional. In outline: as §1
For series [21], the system named is Human immunodeficiency virus 1. The series can be described thus: Antiviral activity against HIV1 R5 in human PBMC assessed as fractional inhibition of viral replication at 20 nM. It counts as functional. In outline:
as §1

Regarding `CO[C@H]1C[C@@H]2CC[C@@H](C)[C@@](O)(O2)C(=O)C(=O)N2CCCC[C@H]2C(=O)O[C@H]([C@H](C)C[C@@H]2CC[C@@H](O)[C@H](OC)C2)CC(=O)[C@H](C)/C=C(\C)[C@@H](O)[C@@H](OC)C(=O)[C@H](C)C[C@H](C)/C=C/C=C/C=C/1C` [SIROLIMUS], the Activity in series [1] is reported as 0.34; in the series on PBMC [3] it was “Non-toxic”; in the series with PBMC [5], “Non-toxic”; in series [8], 0.66; in [9] it was 0.78; in series [11], 0.92. Moreover, the Activity came to 0.85 in series [12] and 15% in the series with PBMC [15]. Besides, the EC50 in series [2] amounted to 0.15 nM; in series [7], 0.18 nM; in [13], 1.3 nM; in [14], 0.1 nM. Also, the outcome (in [4]; with PBMC [10]) was Active. The result in the series with PBMC [6] was inactive.

On to enfuvirtide, for which the EC50 was 2.5 nM in series [16], 10 nM in [2] and 12.9 nM in [7]. In addition, the Activity worked out at 0.23 in series [17]; 0.24 in series [18]; 0.5 in series [19]; 0.73 in series [20]; 0.57 in series [21].

The values are drawn from ChEMBL document CHEMBL1157364, “Rapamycin reduces CCR5 density levels on CD4 T cells, and this effect results in potentiation of enfuvirtide (T-20) against R5 strains of human immunodeficiency virus type 1 in vitro” (Antimicrob Agents Chemother, 2007).
